Non-standard residues stand in square brackets, D forms with d. Residues, ends and D or L forms follow the SMILES beside them. *: point of attachment. Adamantane1carbonyl = O=C(C12CC3CC(CC(C3)C1)C2)*; Phenylacetyl(4-F) = O=C(Cc1ccc(F)cc1)*; NBn2 = c1ccc(CN(Cc2ccccc2)*)cc1; Cha = N[C@@H](CC1CCCCC1)C(=O)O; Tle = CC(C)(C)[C@H](N)C(=O)O; X2 = CN(C)C(=NCC(=O)*)N(C)C; Nle = CCCC[C@H](N)C(=O)O; Cbz = O=C(OCc1ccccc1)*; NHBn = c1ccc(CN*)cc1; Piv = CC(C)(C)C(=O)*
What follows are compounds tested against T1, Pyroglutamylated RF-amide peptide receptor (Homo sapiens, UniProt Q96P65) (assay: Agonist activity at DYKDDDDK-flagged human GPR103 receptor expressed in CHO-K1 cells co-expressing G-protein alpha16 assessed as stimulation of calcium mobilization after 2 mins by fluorometric analysis).
T1 sequence (Q96P65 whole entry): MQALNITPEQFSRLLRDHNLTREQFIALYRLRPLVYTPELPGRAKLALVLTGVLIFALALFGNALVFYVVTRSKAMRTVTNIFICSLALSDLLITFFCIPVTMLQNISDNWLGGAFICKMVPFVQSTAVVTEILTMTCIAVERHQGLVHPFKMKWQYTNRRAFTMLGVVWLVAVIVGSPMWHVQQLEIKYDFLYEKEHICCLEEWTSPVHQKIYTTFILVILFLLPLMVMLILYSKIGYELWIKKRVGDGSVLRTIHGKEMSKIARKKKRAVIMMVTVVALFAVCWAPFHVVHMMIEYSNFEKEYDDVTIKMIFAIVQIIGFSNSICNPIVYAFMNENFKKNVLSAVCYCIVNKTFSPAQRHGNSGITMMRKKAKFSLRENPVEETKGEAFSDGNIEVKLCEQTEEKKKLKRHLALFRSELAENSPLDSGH
Format: functional, cell-based
Outline: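 CHO-K1 cells stably expressing Gα16 and C-terminally flag-tagged human GPR103 (Geneticin-selected), plated at 40 000 cells/well 24 h before assay. Loaded with 2 μM Fluo-4AM for 1 h, washed, then 30 min in HBSS with 2.5 mM probenecid and 5 mM HEPES. Peptides added at 10^-12 to 10^-5 M final and fluorescence read for 2 min. Triplicates; EC50 from sigmoidal variable-slope fit, at least three experiments.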

| SMILES | EC50 |
| --- | --- |
| NC(=O)[C@H](Cc1ccccc1)NC(=O)[C@H](CCCN=C(N)N)NC(=O)[C@H](Cc1ccccc1)NC(=O)[C@H](CO)NC(=O)[C@H](Cc1ccccc1)NC(=O)CNC(=O)CNC(=O)OCc1ccccc1 (Cbz-GGFSFRF-NH2) | 826 nM |
| N=C(N)NCCC[C@H](NC(=O)[C@H](Cc1ccccc1)NC(=O)[C@H](CC1CCCCC1)NC(=O)[C@H](Cc1ccccc1)NC(=O)CNC(=O)CN)C(=O)N[C@@H](Cc1ccccc1)C(N)=O (H-GGF[Cha]FRF-NH2) | 1100 nM |
| C[C@H](NC(=O)[C@H](Cc1cnc[nH]1)NC(=O)[C@@H](N)CCC(=O)O)C(=O)NCC(=O)N[C@@H](CS)C(=O)N[C@@H](CCCN=C(N)N)C(=O)N[C@@H](Cc1ccccc1)C(=O)N[C@@H](CCCN=C(N)N)C(=O)N[C@@H](Cc1ccccc1)C(N)=O (H-EHAGCRFRF-NH2) | 2910 nM |
| CC(C)[C@H](NC(=O)[C@H](Cc1ccccc1)NC(=O)CNC(=O)CN)C(=O)N[C@@H](Cc1ccccc1)C(=O)N[C@@H](CCCN=C(N)N)C(=O)N[C@@H](Cc1ccccc1)C(N)=O (H-GGFVFRF-NH2) | 1630 nM |
| N=C(N)NCCC[C@H](NC(=O)[C@H](Cc1ccccc1)NC(=O)[C@H](CO)NC(=O)[C@H](Cc1ccccc1)NC(=O)CNC(=O)CNC(=O)C12CC3CC(CC(C3)C1)C2)C(=O)N[C@@H](Cc1ccccc1)C(N)=O (Adamantane1carbonyl-GGFSFRF-NH2) | 588 nM |
| CC(C)C[C@H](NC(=O)[C@@H]1CCCN1)C(=O)NCC(=O)N[C@@H](CC(N)=O)C(=O)N[C@@H](CC(C)C)C(=O)N[C@@H](C)C(=O)N[C@@H](CCC(=O)O)C(=O)N[C@@H](CCC(=O)O)C(=O)N[C@@H](CC(C)C)C(=O)N[C@@H](CC(N)=O)C(=O)NCC(=O)N[C@@H](Cc1ccc(O)cc1)C(=O)N[C@@H](CO)C(=O)N[C@@H](CCCN=C(N)N)C(=O)N[C@@H](CCCCN)C(=O)N[C@@H](CCCCN)C(=O)NCC(=O)NCC(=O)N[C@@H](Cc1ccccc1)C(=O)N[C@@H](CO)C(=O)N[C@@H](Cc1ccccc1)C(=O)N[C@@H](CCCN=C(N)N)C(=O)N[C@@H](Cc1ccccc1)C(N)=O (H-PLGNLAEELNGYSRKKGGFSFRF-NH2) | 43.2 nM |
| CC(C)(C)C(=O)NCC(=O)NCC(=O)N[C@@H](Cc1ccccc1)C(=O)N[C@@H](CO)C(=O)N[C@@H](Cc1ccccc1)C(=O)N[C@@H](CCCN=C(N)N)C(=O)N[C@@H](Cc1ccccc1)C(N)=O (Piv-GGFSFRF-NH2) | 2540 nM |
| CC(=O)NCC(=O)NCC(=O)N[C@@H](Cc1ccccc1)C(=O)N[C@@H](CO)C(=O)N[C@@H](Cc1ccccc1)C(=O)N[C@@H](CCCNC(=N)N)C(=O)N[C@@H](Cc1ccccc1)C(N)=O (Ac-GGFSFRF-NH2) | 1440 nM |
| CC(C)C[C@H](NC(=O)[C@H](CC(N)=O)NC(=O)CNC(=O)[C@H](CC(C)C)NC(=O)[C@@H]1CCCN1C(=O)CNC(=O)[C@H](CO)NC(=O)[C@@H](N)[C@@H](C)O)C(=O)N[C@@H](C)C(=O)N[C@@H](CCC(=O)O)C(=O)N[C@@H](CCC(=O)O)C(=O)N[C@@H](CC(C)C)C(=O)N[C@@H](CC(N)=O)C(=O)NCC(=O)N[C@@H](Cc1ccc(O)cc1)C(=O)N[C@@H](CO)C(=O)N[C@@H](CCCN=C(N)N)C(=O)N[C@@H](CCCCN)C(=O)N[C@@H](CCCCN)C(=O)NCC(=O)NCC(=O)N[C@@H](Cc1ccccc1)C(=O)N[C@@H](CO)C(=O)N[C@@H](Cc1ccccc1)C(=O)N[C@@H](CCCN=C(N)N)C(=O)N[C@@H](Cc1ccccc1)C(=O)NCc1ccccc1 (H-TSGPLGNLAEELNGYSRKKGGFSFRF-NHBn) | 39 nM |
| N=C(N)NCCC[C@H](NC(=O)[C@H](Cc1ccccc1)NC(=O)[C@H](CO)NC(=O)[C@H](Cc1ccccc1)NC(=O)CNC(=O)CNC(=O)[C@H](CCCCN)NC(=O)[C@H](CCCCN)NC(=O)[C@@H](N)CCCNC(=N)N)C(=O)N[C@@H](Cc1ccccc1)C(N)=O (H-RKKGGFSFRF-NH2) | 282 nM |
| NCC(=O)NCC(=O)N[C@@H](Cc1ccccc1)C(=O)N[C@H](CO)C(=O)N[C@@H](Cc1ccccc1)C(=O)N[C@@H](CCCN=C(N)N)C(=O)N[C@@H](Cc1ccccc1)C(N)=O | 4980 nM |
| NCCCC[C@H](NC(=O)[C@H](CCCCN)NC(=O)[C@H](CCCN=C(N)N)NC(=O)[C@H](CO)NC(=O)[C@H](Cc1ccc(O)cc1)NC(=O)CNC(=O)[C@@H](N)CC(N)=O)C(=O)NCC(=O)NCC(=O)N[C@@H](Cc1ccccc1)C(=O)N[C@@H](CO)C(=O)N[C@@H](Cc1ccccc1)C(=O)N[C@@H](CCCN=C(N)N)C(=O)N[C@@H](Cc1ccccc1)C(N)=O (H-NGYSRKKGGFSFRF-NH2) | 95.3 nM |
| CC(C)C[C@H](NC(=O)[C@H](CCC(=O)O)NC(=O)[C@@H](N)CCC(=O)O)C(=O)N[C@@H](CC(N)=O)C(=O)NCC(=O)N[C@@H](Cc1ccc(O)cc1)C(=O)N[C@@H](CO)C(=O)N[C@@H](CCCNC(=N)N)C(=O)N[C@@H](CCCCN)C(=O)N[C@@H](CCCCN)C(=O)NCC(=O)NCC(=O)N[C@@H](Cc1ccccc1)C(=O)N[C@@H](CO)C(=O)N[C@@H](Cc1ccccc1)C(=O)N[C@@H](CCCNC(=N)N)C(=O)N[C@@H](Cc1ccccc1)C(N)=O (H-EELNGYSRKKGGFSFRF-NH2) | 37.5 nM |
| CC(C)C[C@H](NC(=O)[C@H](CCC(=O)O)NC(=O)[C@H](CCC(=O)O)NC(=O)[C@H](C)NC(=O)[C@H](CC(C)C)NC(=O)[C@@H](N)CC(N)=O)C(=O)N[C@@H](CC(N)=O)C(=O)NCC(=O)N[C@@H](Cc1ccc(O)cc1)C(=O)N[C@@H](CO)C(=O)N[C@@H](CCCNC(=N)N)C(=O)N[C@@H](CCCCN)C(=O)N[C@@H](CCCCN)C(=O)NCC(=O)NCC(=O)N[C@@H](Cc1ccccc1)C(=O)N[C@@H](CO)C(=O)N[C@@H](Cc1ccccc1)C(=O)N[C@@H](CCCNC(=N)N)C(=O)N[C@@H](Cc1ccccc1)C(N)=O (H-NLAEELNGYSRKKGGFSFRF-NH2) | 30.2 nM |
| CC(C)(C)[C@H](NC(=O)[C@H](Cc1ccccc1)NC(=O)CNC(=O)CN)C(=O)N[C@@H](Cc1ccccc1)C(=O)N[C@@H](CCCN=C(N)N)C(=O)N[C@@H](Cc1ccccc1)C(N)=O (H-GGF[Tle]FRF-NH2) | 1820 nM |
| C[C@H](NC(=O)[C@H](Cc1ccccc1)NC(=O)CNC(=O)CN)C(=O)N[C@@H](Cc1ccccc1)C(=O)N[C@@H](CCCNC(=N)N)C(=O)N[C@@H](Cc1ccccc1)C(N)=O (H-GGFAFRF-NH2) | 1310 nM |
| NCCCC[C@H](N)C(=O)NCC(=O)NCC(=O)N[C@@H](Cc1ccccc1)C(=O)N[C@@H](CO)C(=O)N[C@@H](Cc1ccccc1)C(=O)N[C@@H](CCCN=C(N)N)C(=O)N[C@@H](Cc1ccccc1)C(N)=O (H-KGGFSFRF-NH2) | 1710 nM |
| NCCCC[C@H](NC(=O)[C@H](CCCCN)NC(=O)[C@H](CCCN=C(N)N)NC(=O)[C@H](CO)NC(=O)[C@@H](N)Cc1ccc(O)cc1)C(=O)NCC(=O)NCC(=O)N[C@@H](Cc1ccccc1)C(=O)N[C@@H](CO)C(=O)N[C@@H](Cc1ccccc1)C(=O)N[C@@H](CCCN=C(N)N)C(=O)N[C@@H](Cc1ccccc1)C(N)=O (H-YSRKKGGFSFRF-NH2) | 138 nM |
| C[C@H](NC(=O)CNC(=O)CN)C(=O)N[C@@H](CO)C(=O)N[C@@H](Cc1ccccc1)C(=O)N[C@@H](CCCNC(=N)N)C(=O)N[C@@H](Cc1ccccc1)C(N)=O (H-GGASFRF-NH2) | 1330 nM |
| CC(C)C[C@H](NC(=O)[C@H](CC(N)=O)NC(=O)CNC(=O)[C@H](CC(C)C)NC(=O)[C@@H]1CCCN1C(=O)CNC(=O)[C@H](CO)NC(=O)[C@@H](N)[C@@H](C)O)C(=O)N[C@@H](C)C(=O)N[C@@H](CCC(=O)O)C(=O)N[C@@H](CCC(=O)O)C(=O)N[C@@H](CC(C)C)C(=O)N[C@@H](CC(N)=O)C(=O)NCC(=O)N[C@@H](Cc1ccc(O)cc1)C(=O)N[C@@H](CO)C(=O)N[C@@H](CCCNC(=N)N)C(=O)N[C@@H](CCCCN)C(=O)N[C@@H](CCCCN)C(=O)NCC(=O)NCC(=O)N[C@@H](Cc1ccccc1)C(=O)N[C@@H](CO)C(=O)N[C@@H](Cc1ccccc1)C(=O)N[C@@H](CCCNC(=N)N)C(=O)N[C@@H](Cc1ccccc1)C(=O)N(Cc1ccccc1)Cc1ccccc1 (H-TSGPLGNLAEELNGYSRKKGGFSFRF-NBn2) | 166 nM |
| CCCC[C@H](NC(=O)[C@H](Cc1ccccc1)NC(=O)CNC(=O)CN)C(=O)N[C@@H](Cc1ccccc1)C(=O)N[C@@H](CCCN=C(N)N)C(=O)N[C@@H](Cc1ccccc1)C(N)=O (H-GGF[Nle]FRF-NH2) | 741 nM |
| NC(=O)[C@H](Cc1ccccc1)NC(=O)[C@H](CCCN=C(N)N)NC(=O)[C@H](Cc1ccccc1)NC(=O)[C@H](CO)NC(=O)[C@H](Cc1ccccc1)NC(=O)CNC(=O)CNC(=O)Cc1ccc(F)cc1 ({Phenylacetyl(4-F)}-GGFSFRF-NH2) | 830 nM |
| CC(C)C[C@H](NC(=O)[C@H](CCC(=O)O)NC(=O)[C@H](CCC(=O)O)NC(=O)[C@H](C)NC(=O)[C@H](CC(C)C)NC(=O)[C@@H](NC(=O)CNC(=O)[C@H](CC(C)C)NC(=O)[C@@H]1CCCN1C(=O)CNC(=O)[C@H](CO)NC(=O)[C@H](C)N)[C@@H](C)O)C(=O)N[C@@H](CO)C(=O)N[C@@H](CO)C(=O)N[C@@H](Cc1ccc(O)cc1)C(=O)N[C@@H](CO)C(=O)N[C@@H](CCCNC(=N)N)C(=O)N[C@@H](CCCNC(=N)N)C(=O)N[C@@H](CCCCN)C(=O)NCC(=O)NCC(=O)N[C@@H](Cc1ccccc1)C(=O)N[C@@H](CO)C(=O)N[C@@H](Cc1ccccc1)C(=O)N[C@@H](CCCNC(=N)N)C(=O)N[C@@H](Cc1ccccc1)C(N)=O (H-ASGPLGTLAEELSSYSRRKGGFSFRF-NH2) | 4.9 nM |
| CN(C)C(=NCC(=O)N[C@@H](Cc1ccccc1)C(=O)N[C@@H](CO)C(=O)N[C@@H](Cc1ccccc1)C(=O)N[C@@H](CCCNC(=N)N)C(=O)N[C@@H](Cc1ccccc1)C(N)=O)N(C)C (X2-FSFRF-NH2) | 455 nM |

Reference: ChEMBL document CHEMBL1800022, “Structure-activity relationships of a series of analogues of the RFamide-related peptide 26RFa” (J Med Chem, 2011)
